Screening results: PubChem, several laboratories
Mdm2-MdmX inh: disrupts the human Mdm2-MdmX interaction; O15151+Q00987; SaOS-2 split-luciferase Mdm2/MdmX complementation, luminescence; inhibition, % at 8 µM; actives 3% (n = 330,000); AID 485346;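 active = inhibition of at least 50% at 8 µM in the primary screen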
T cruzi inh: blocks replication of Trypanosoma cruzi; T. cruzi beta-gal in NIH3T3, luminescence, 90 h; inhibition, % (concentration not given with the values); actives 1.4% (n = 300,000); AID 1885;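 active = mean inhibition across valid replicates above about 55%, limit read from the data; inconclusive = mean below that limit but half or more replicates reach it; inactive = mean below it, under half of replicates reach it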;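 also: signal also drops with host cell toxicity which is not excluded here; 0% = plate median of DMSO wells and 100% = zero luminescence signal; higher percent means less beta-gal luminescence so fewer parasites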
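assay system = mouse NIH/3T3 fibroblasts infected with β-gal-expressing T. cruzi Tulahuen C4 | input = 5,000 NIH/3T3 host cells per well | buffer or medium = DMEM plus 2% FBS | timing = 3 h host attachment, then at least 90 h co-culture | measured by = GalScreen luminescence, 60 min | evaluation = luminescence reflecting intracellular parasite burden, expressed as percent inhibition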
Beta apoptosis: blocks beta cell apoptosis; protection from apoptosis, % (concentration not given with the values); INS-1E cytokine-induced death, ATP luminescence, 48 h; percent of positive-control rescue, neutral wells zero; actives 0.8% (n = 300,000);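 active = Every replicate reaches about 75%, or at least half do and their mean reaches it too, limit read from the data; inconclusive = At least half of replicates reach the limit but their mean does not; inactive = Under half of replicates reach the limit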;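 also: 0% = cytokine-treated negative control wells and 100% = positive control rescue; higher means more ATP so stronger rescue from cytokine killing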
Calb FLC: C. albicans growth modulation with fluconazole. C. albicans CaCi-2 (fluconazole-resistant clinical isolate) + fluconazole, Alamar Blue growth, 48 h. growth inhibition, % (test concentration not listed). actives 0.57% (n = 300,000);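 active = growth inhibition above about 58% in most replicates, limit read from the data, passing the limit was not always enough; inconclusive = exactly half the replicates above a set limit; inactive = most replicates below a set limit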;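 also: all wells also contain fluconazole at 8 µg/ml as a sub-toxic cotreatment; 0% = median of DMSO wells and 100% = median of geldanamycin control wells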
CSC inhib: cancer stem cell inhibition; cancer stem cell-like cells viability, luminescence; inhibition, % at 7.5 µM; actives 1.1% (n = 300,000); AID 2717; in the data active = inhibition above about 75%; inconclusive = no clear call, values can overlap the other calls; tested in HMLE shEcad cells
SKKanGAS inh: SKKanGAS growth inhibition; S. pyogenes SKKanGAS, kanamycin growth, BacTiter-Glo, 6 h; inhibition, % at 7.5 µM; actives 1.3% (n = 300,000);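 active = mean replicate score, as percent of positive control median, at least 50; inconclusive = mean below 50 but one replicate at or above 50; inactive = mean and every replicate below 50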;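 also: strain carries kanamycin resistance gene driven by streptokinase promoter and grows in 40 µg/ml kanamycin; loss of luminescence reflects streptokinase promoter inhibition or plain growth inhibition; 0% = median of DMSO wells and 100% = positive control at its reference dose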
Mdm2 MdmX conf: human Mdm2/MdmX binding inhibition, confirmed; shares compounds with Mdm2-MdmX inh; luminescent assay; inhibition, % at 8 µM; actives 55% (n = 10,000); AID 489028; in the data active = inhibition above about 40%
FLuc counter: counter-screen for Mdm2/MdmX inhibitors: full-length luciferase; shares compounds with Mdm2-MdmX inh; SaOS-2 full-length luciferase counterscreen, luminescence; inhibition, % at 8 µM; actives 77% (n = 6,200);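 active = mean inhibition at 8 µM reaching about 37%, which flags the compound as non-specific, limit read from the data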;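 also: p53-null SaOS-2 cells with luciferase driven by a doxycycline-inducible promoter; compound on cells about two nights before reading with doxycycline added after day one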
Numbers without * were called inactive; ? = inconclusive; / = no result shown. In the library only some 5.7% were active in any assay of this set; here they are far more common.

SMILES	Mdm2-MdmX inh	T cruzi inh	Beta apoptosis	Calb FLC	CSC inhib	SKKanGAS inh	Mdm2 MdmX conf	FLuc counter
CCOc1cc(S(=O)(=O)NCc2ccc(OC)cc2)c(OCC)cc1-n1cnnn1	51*	4	1	-21	/	/	45*	86*
Cc1ccc(-c2n[nH]c(=S)nc2-c2ccc(C)cc2)cc1	/	14	-5	8	2	1	/	/
CCN(CC(=O)Nc1c(F)cccc1F)C(=O)c1cccc(S(=O)(=O)N(C)c2ccccc2)c1	-2	-1	2	28	6	13	/	/
CCOCCCN(C)C1CCN(C(=O)c2oc3ccccc3c2NC(=O)COc2ccc(F)cc2)CC1	36	-1	-1	4	-13	-1	/	/
CC1CN(C(=O)c2cc3cc(Br)ccc3[nH]2)CC(C)O1 (stereo not given)	4	7	-4	7	-1	-2	/	/
N#CC(C#N)=c1ccc2c(c1)N1C(c3ccccc3)=CC(c3ccccc3)C3CCCCC31N=2 (stereo not given)	61*	-12	0	15	6	18	32	/
Cc1ccc(S(=O)(=O)N2c3cc(C)ccc3OCC2C(C)(C)C)cc1 (stereo not given)	63*	7	0	-3	53	44	72*	48*
CC(C)C[C@H](NC(=O)c1[nH]cnc1C(=O)N[C@@H](C)c1ccccc1)C(=O)OCc1ccccc1	51*	7	-1	11	0	75*	21	/
O=C(NNc1nc(-c2ccccc2)cs1)c1cccs1	37	-17	-1	7	21	22	/	/
COC(=O)[C@@]1(Cc2ccc(F)cc2)[C@H]2c3cc(C(=O)N4CCCC4)n(CCCNc4ncc(C(F)(F)F)cc4Cl)c3C[C@H]2CN1C(=O)c1ccccc1	62*	40	15	2	26	27	-1	/
COc1ccc2nc(C)cc(SCC(=O)NNC(=O)COc3ccccc3)c2c1	-11	-24	-8	-3	-6	8	/	/
Cc1cccc(N2CCN(C(=O)CCC(=O)N3CC(C)Oc4ccccc43)CC2)c1C (stereo not given)	27	28	14	-8	65	-2	/	/
Cc1ccc(C(=O)Nc2ccccc2SCC2CSc3nc4ccccc4c(=O)n32)cc1 (stereo not given)	70*	4	7	3	25	0	47*	55*
Cc1ccc(C)c2sc(NC(=O)c3nc4ccccc4s3)nc12	58*	-11	13	4	0	0	23	/
COCc1ccc(C(=O)Nc2ccccc2C(=O)NCc2cccnc2)cc1	19	2	0	6	-13	-14	/	/
O=C(NCCO)c1c(O)c2cccc3c2n(c1=O)CC3	-12	-2	-1	-2	-11	-9	/	/
COc1ccc2c3c(cccc13)C(=O)N(O)C2=O	/	-70	0	-9	6	8	/	/
O=C(CN1C(=O)c2ccccc2S1(=O)=O)c1ccccc1	78*	/	-7	26	-7	3	65*	98*
C=CCOc1c(Br)cc(/C=N/NC(=O)Cc2ccc(C(F)(F)F)cc2[N+](=O)[O-])cc1OC	57*	12	6	4	-12	1	6	/
CCOc1ccc(OCCCCN2CCCC2)cc1	-13	28	/	-11	10	-1	/	/
CN(C)CCOc1nc(-c2ccccc2)nc2c1oc1ccccc12	71*	36	59	31	37	19	29	/
O=[N+]([O-])c1ccc(Cl)c(-c2ccc(/C=N/c3c(-c4ccco4)nc4ccccn34)o2)c1	66*	-12	-1	-2	-1	-11	-1	/
COc1ccc(C)cc1NC(=O)CSc1ccc(-c2ccccn2)nn1	54*	4	2	/	57	-1	55*	52*
CC(C)C(=O)Nc1cccc(C(=O)Nc2ccc(S(=O)(=O)N3CCOCC3)cc2)c1	0	-5	-1	-4	-9	1	/	/
CCc1ccc([C@@H]2CC=C(C(=O)O)[C@H](c3ccc(C(C)(C)C)cc3)N2S(=O)(=O)c2ccc(C)cc2)cc1	20	/	4	/	/	/	/	/
SMILES	Mdm2-MdmX inh	T cruzi inh	Beta apoptosis	Calb FLC	CSC inhib	SKKanGAS inh	Mdm2 MdmX conf	FLuc counter
O=C(CCC(=O)N/N=C/c1ccccc1O)NCc1ccccc1	16	4	0	1	-12	8	/	/
CC(C)(C)C(=O)NC(=S)Nc1cc(C(F)(F)F)ccc1N1CCOCC1	7	5	-4	-9	-3	-7	/	/
CCOC(=O)C1(Cc2ccccc2C(F)(F)F)CCN(CC(O)CO)CC1 (stereo not given)	14	3	-3	-12	1	3	/	/
COC(=O)C1=C(C(=O)OC)[C@@H]2N(Cc3ccccc3)c3ccccc3[C@@]23C[C@@H](C(=O)OC)N(C(=O)CC(C)C)C3=N1	4	20	12	9	22	7	/	/
Oc1ccc(Nc2nc3ccccc3nc2Nc2ccc(O)cc2)cc1	100*	71*	/	42	78*	12	-2	/
Cc1cccc(C)c1Oc1nc(-c2ccccc2)ncc1S(=O)(=O)c1ccccc1	52*	21	7	-2	33	51*	3	/
CCc1cc2c(cc3c(=O)n(CC(=O)NCCCN4CCCCCC4)nc(CC)n32)s1	26	-4	-2	-5	-2	13	/	/
O=C(O)C1=C(OCc2ccc(F)c(F)c2)C(=O)NCC1	3	1	2	-5	-16	-11	/	/
COC(=O)[C@]1(C)N[C@H](CN(C)S(=O)(=O)c2ccc(C)cc2)[C@@H]2C(=O)N(C)C(=O)[C@@H]21	13	/	/	/	/	/	/	/
O=c1c2sc3ccccc3c2[nH]c(=S)n1CCN1CCOCC1	7	-9	12	15	-6	-2	/	/
COc1ccc(-c2nn(-c3ccccc3)cc2/C=C/C(=O)N2CCN(c3ccccn3)CC2)cc1	59*	55*	1	20	-6	60*	18	/
O=C(O)c1cc(S(=O)(=O)Nc2ccc3c(c2)OCCO3)c(Cl)cc1Cl	55*	-4	-4	1	10	0	42*	67*
CC(/C=C/c1ccc2c(c1)OCO2)=N/NC(=O)c1ccncc1	0	-8	/	-6	/	-5	/	/
CNC(=O)c1c(NC(=O)c2cc(-c3cc(C)c(C)cc3O)n[nH]2)sc2c1CCCC2	50*	-1	9	2	15	-3	-3	/
COc1ccc(S(=O)(=O)N2CCCCCC2)cc1C(=O)N(C)Cc1ccc(C(C)(C)C)cc1	53*	28	22	4	13	4	12	/
Cc1ccccc1-c1nc(CN2CCC(C(=O)NC3CCN(Cc4ccccc4)CC3)CC2)c(C)o1	99*	16	-4	-2	19	0	58*	75*
Nc1c(Cl)ncnc1N/N=C/c1ccnc2ccccc12	17	-14	4	-2	-37	-7	/	/
CN1CCN(c2nc(-c3ccc(C(C)(C)C)cc3)nc3ccccc23)CC1	50*	37	6	13	38	22	48*	173*
Cc1nc(NCc2ccco2)c2c(C)c(C)sc2n1	100*	-44	28	5	98*	-5	96*	54*
